Among the data in PubChem BioAssay AID588582 (Sanford-Burnham Center for Chemical Genomics, 2011) are EC50 values, retold here.

Calls of active or inactive are those of the source.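 How the source made its calls: active means mean EC50 at or below 20 µM; inactive means the rest.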

The target in the assay is CHO-XBP1 luciferase reporter, IRE1-XBP1 arm activation. In words: IRE1-XBP1 reporter activation in CHO-XBP1 cells, SAR follow-up, counter-screen for UPR apoptotic arm activator project, cell-based, luciferase luminescence, set 2 (AID 588582). The method, boiled down: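 Material – CHO-XBP1 luciferase reporter cells · Control set – high 10 µg/mL tunicamycin, low DMSO only · Incubation – cells plated 16–18 h before dosing, compound exposure 6 h at 37 °C · Measured by – Steady-Glo luminescence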
(Counterscreens check selectivity or assay interference.)
With `CC1CN(S(=O)(=O)c2ccc(NC(=O)c3ccc([N+](=O)[O-])o3)cc2)CC(C)O1` (stereo not drawn), the EC50 – broadly, the concentration at which the effect is half-maximal – was > 80 µM (inactive).

On to `O=C(Nc1nc2c(F)c(F)ccc2s1)c1ccccn1`, for which the EC50 is > 80 µM (inactive).

`O=C(Nc1ccc(S(=O)(=O)C2CCOCC2)cc1)c1ccc([N+](=O)[O-])o1`: the EC50 was > 80 µM (inactive).

On to `O=C(Nc1ccc(S(=O)(=O)N2CCC3(CCCCC3)CC2)cc1)c1ccc([N+](=O)[O-])o1`, for which the EC50 was > 80 µM (inactive).

Turning to `Cn1c([N+](=O)[O-])cnc1C(=O)Nc1ccc(S(=O)(=O)N2CCC(C)(C)CC2)cc1`, the EC50 is > 80 µM (inactive).

`O=C(Nc1nc2ccc(C(F)(F)F)cc2s1)c1ccccn1`: the EC50 was > 80 µM (inactive).

Take `O=C(Nc1ccc(S(=O)(=O)N2CCC(F)CC2)cc1)c1ccc([N+](=O)[O-])o1`: the EC50 was > 80 µM (inactive).

As to `CC1(C)CCN(S(=O)(=O)c2ccc(NC(=O)c3cccc([N+](=O)[O-])c3)cc2)CC1`, the EC50 is > 80 µM (inactive).

Consider `CC(C)(C)C1CCN(S(=O)(=O)c2ccc(NC(=O)c3ccc([N+](=O)[O-])o3)cc2)CC1`, for which the EC50 is > 80 µM (inactive).

In the case of `O=C(Nc1nc2cc(F)cc(F)c2s1)c1ccccn1`, the EC50 is > 80 µM (inactive).

With `O=C(Nc1nc2c(F)ccc(F)c2s1)c1ccccn1`, the EC50 was > 80 µM (inactive).

Regarding `CC1(C)CCN(S(=O)(=O)c2ccc(NC(=O)c3ccc(C(F)(F)F)o3)cc2)CC1`, the EC50 is > 80 µM (inactive).

Turning to `O=C(Nc1ccc(S(=O)(=O)N2CCC(Cl)CC2)cc1)c1ccc([N+](=O)[O-])o1`, the EC50 was > 80 µM (inactive).

On to `O=C(Nc1nc2cc(F)ccc2s1)c1ccccn1`, for which the EC50 was > 80 µM (inactive).

Turning to `O=C(Nc1nc2cccc(F)c2s1)c1ccccn1`, the EC50 is > 80 µM (inactive).

For `O=C(Nc1nc2ccc(Cl)cc2s1)c1ccccn1`, the EC50 is > 80 µM (inactive).

Regarding `O=C(Nc1nc2cc(F)c(F)cc2s1)c1ccccn1`, the EC50 was > 80 µM (inactive).

Take `O=C(Nc1nc2ccc(F)c(F)c2s1)c1ccccn1`: the EC50 was > 80 µM (inactive).
